As a reminder, the MIC is the smallest concentration in the dilution series that meets the test's criterion for growth inhibition. What is called IC50 is the point on the concentration scale where inhibition reaches its midpoint.

≈ marks a conversion by molar mass, not a printed value. Where only a bound is given, the exact number is not on record here.

We go through 15 compounds from ChEMBL document CHEMBL3286247, “Expansion of Antibacterial Spectrum of Muraymycins toward Pseudomonas aeruginosa” (ACS Med Chem Lett, 2014).

The subject of test [1] is Pseudomonas aeruginosa. Put plainly: Antibacterial activity against Pseudomonas aeruginosa PAO1 assessed as growth inhibition after 20 hrs by microdilution method. It counts as functional. To be noted: PAO1, 20 h. In short, it runs like this:
(§1)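 Broth microdilution per CLSI in cation-adjusted Mueller-Hinton broth, using serial 2-fold compound dilutions. Each strain was inoculated at 5 × 10⁴ CFU per well in 0.1 mL. Plates were incubated at 35 °C for 20 h, and the MIC was then scored.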
Background: In broth dilution the organism is exposed to a series of concentrations in liquid medium.

Test [2] can be described thus: Inhibition of Staphylococcus aureus MraY by fluorescence assay. The essentials: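 Purified S. aureus MraY was given UDP-MurNAc-dansylpentapeptide as substrate. Formation of dansylated lipid I was followed by fluorescence enhancement (excitation 355 nm, emission 535 nm).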
Test [3] deals with Pseudomonas aeruginosa. Nature of the test: Antibacterial activity against Pseudomonas aeruginosa YY165 deltamexB mutant assessed as growth inhibition after 20 hrs by microdilution method. It counts as functional. Particulars: YY165, 20 h. In short, it runs like this:
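Broth microdilution per CLSI in cation-adjusted Mueller–Hinton broth; serial 2-fold compound dilutions inoculated with 5 × 10⁴ CFU per well (0.1 mL), incubated 35 °C for 20 h, then MIC scored. Strain YY165 is a MexB deletion mutant lacking the inner-membrane transporter of the MexAB-OprM efflux system.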

Test [4] has as its system Pseudomonas aeruginosa. Nature of the test: Antibacterial activity against Pseudomonas aeruginosa ATCC 25619 assessed as growth inhibition after 20 hrs by microdilution method. It counts as functional. To be noted: ATCC 25619, 20 h. In short, it runs like this: as §1
For test [5], the system named is Pseudomonas aeruginosa. Nature of the test: Antibacterial activity against clinical isolate Pseudomonas aeruginosa SR27156 assessed as growth inhibition after 20 hrs by microdilution method. It counts as functional. Particulars: SR27156, 20 h. The essentials:
as §1

For test [6], the system named is Pseudomonas aeruginosa. Put plainly: Antibacterial activity against Pseudomonas aeruginosa ATCC 27853 assessed as growth inhibition after 20 hrs by microdilution method. It counts as functional. To be noted: ATCC 27853, 20 h. The essentials: as §1

As for `CCCCCCCCCCCCCCC[C@H](NC(=O)[C@H](CCCN)NC(=O)N[C@H](C(=O)O)C(C)C)C(=O)NCCCN[C@H](C(=O)O)[C@H](O[C@@H]1O[C@H](CN)[C@@H](O)[C@H]1O)[C@H]1O[C@@H](n2ccc(=O)[nH]c2=O)[C@H](O)[C@@H]1O`, the MIC in the test with Pseudomonas aeruginosa [1], in the test with Pseudomonas aeruginosa [3], in the test with Pseudomonas aeruginosa [4], with Pseudomonas aeruginosa [5] and with Pseudomonas aeruginosa [6] was greater than 64 µg/mL each time. This compound also registered an IC50 in test [2] of 0.8 nM.
Regarding `CCCCCCCCCCCCCCC[C@H](NC(=O)[C@H](CCCNC(=N)N)NC(=O)N[C@H](C(=O)O)C(C)C)C(=O)NCCCN[C@H](C(=O)O)[C@H](O[C@@H]1O[C@H](CN)[C@@H](O)[C@H]1O)[C@H]1O[C@@H](n2ccc(=O)[nH]c2=O)[C@H](O)[C@@H]1O`, the MIC in the test with Pseudomonas aeruginosa [1], in the test with Pseudomonas aeruginosa [3], in the test on Pseudomonas aeruginosa [4], in the test on Pseudomonas aeruginosa [5] and with Pseudomonas aeruginosa [6] was greater than 64 µg/mL throughout. Also, the IC50 in test [2] was determined as 0.7 nM.
Take `CCCCCCCCC(=O)NCCCCCC(=O)NCCCN[C@H](C(=O)O)[C@H](O[C@@H]1O[C@H](CN)[C@@H](O)[C@H]1O)[C@H]1O[C@@H](n2ccc(=O)[nH]c2=O)[C@H](O)[C@@H]1O`: the MIC in the test with Pseudomonas aeruginosa [1], in the test on Pseudomonas aeruginosa [3], with Pseudomonas aeruginosa [4], in the test on Pseudomonas aeruginosa [5] and in the test on Pseudomonas aeruginosa [6] was greater than 64 µg/mL throughout. Moreover, in test [2], the IC50 was determined as 97.3 nM.
Consider `CCCCCCCCCCCCCCC[C@H](NC(=O)[C@@H](NC(=O)N[C@H](C(=O)O)C(C)C)[C@H]1CCNC(=N)N1)C(=O)NCCCN[C@H](C(=O)O)[C@H](O[C@@H]1O[C@H](CN)[C@@H](O)[C@H]1O)[C@H]1O[C@@H](n2ccc(=O)[nH]c2=O)[C@H](O)[C@@H]1O`, for which the MIC in the test with Pseudomonas aeruginosa [1], with Pseudomonas aeruginosa [3], in the test with Pseudomonas aeruginosa [4], in the test with Pseudomonas aeruginosa [5] and in the test on Pseudomonas aeruginosa [6] was greater than 64 µg/mL each time. Moreover, half-maximal inhibition in test [2] (IC50) was put at 0.8 nM.
As to `CCCCCCCCCCCCCCC[C@H](NC(=O)c1ccccn1)C(=O)NCCCN[C@H](C(=O)O)[C@H](O[C@@H]1O[C@H](CN)[C@@H](O)[C@H]1O)[C@H]1O[C@@H](n2ccc(=O)[nH]c2=O)[C@H](O)[C@@H]1O`, the MIC with Pseudomonas aeruginosa [1] is greater than 64 µg/mL; with Pseudomonas aeruginosa [3] it was greater than 64 µg/mL; in the test with Pseudomonas aeruginosa [4], 64 µg/mL (≈ 72.9 µM); in the test with Pseudomonas aeruginosa [5], greater than 64 µg/mL; in the test on Pseudomonas aeruginosa [6] it was greater than 64 µg/mL. Besides, the midpoint of inhibition in test [2], the IC50, lay at 6.4 nM.
Consider `CCCCCCCCCCCCCCC[C@H](NC(=O)[C@@H](N)CCCNC(=N)N)C(=O)NCCCN[C@H](C(=O)O)[C@H](O[C@@H]1O[C@H](CN)[C@@H](O)[C@H]1O)[C@H]1O[C@@H](n2ccc(=O)[nH]c2=O)[C@H](O)[C@@H]1O`, for which the minimal inhibitory concentration (MIC) in the test with Pseudomonas aeruginosa [1] amounted to 16 µg/mL (≈ 17.2 µM); in the test with Pseudomonas aeruginosa [3] it was 8 µg/mL (≈ 8.61 µM); in the test with Pseudomonas aeruginosa [4], 8 µg/mL (≈ 8.61 µM); in the test on Pseudomonas aeruginosa [5], 16 µg/mL (≈ 17.2 µM); with Pseudomonas aeruginosa [6], 32 µg/mL (≈ 34.4 µM). In addition, in test [2], it took 2.2 nM to reach half-maximal inhibition (IC50).
`CCCCCCCCCCCCCCCCNC(=O)[C@@H](NCCCNC(=O)[C@@H](N)CCCNC(=N)N)[C@H](O[C@@H]1O[C@H](CN)[C@@H](O)[C@H]1O)[C@H]1O[C@@H](n2ccc(=O)[nH]c2=O)[C@H](O)[C@@H]1O`: the MIC in the test on Pseudomonas aeruginosa [1] worked out at 32 µg/mL (≈ 36.2 µM); in the test with Pseudomonas aeruginosa [3], 16 µg/mL (≈ 18.1 µM); in the test on Pseudomonas aeruginosa [4], 16 µg/mL (≈ 18.1 µM); with Pseudomonas aeruginosa [5], 16 µg/mL (≈ 18.1 µM); in the test with Pseudomonas aeruginosa [6], 16 µg/mL (≈ 18.1 µM). The compound also returned an IC50 in test [2] of 12.2 nM.
As for `CCCCCCCCCCCCCCC[C@H](NC(=O)c1cnccn1)C(=O)NCCCN[C@H](C(=O)O)[C@H](O[C@@H]1O[C@H](CN)[C@@H](O)[C@H]1O)[C@H]1O[C@@H](n2ccc(=O)[nH]c2=O)[C@H](O)[C@@H]1O`, the MIC with Pseudomonas aeruginosa [1] is greater than 64 µg/mL; with Pseudomonas aeruginosa [3] it was greater than 64 µg/mL; in the test with Pseudomonas aeruginosa [4], 64 µg/mL (≈ 72.8 µM); in the test on Pseudomonas aeruginosa [5], greater than 64 µg/mL; with Pseudomonas aeruginosa [6], greater than 64 µg/mL. Further, the IC50 in test [2] was 33.1 nM.
Turning to `CCCCCCCCCCCCCCC[C@H](NC(=O)[C@@H](N)CCCSC)C(=O)NCCCN[C@H](C(=O)O)[C@H](O[C@@H]1O[C@H](CN)[C@@H](O)[C@H]1O)[C@H]1O[C@@H](n2ccc(=O)[nH]c2=O)[C@H](O)[C@@H]1O`, the MIC in the test on Pseudomonas aeruginosa [1] is greater than 64 µg/mL; with Pseudomonas aeruginosa [3] it was 16 µg/mL (≈ 17.4 µM); in the test on Pseudomonas aeruginosa [4], 16 µg/mL (≈ 17.4 µM); in the test on Pseudomonas aeruginosa [5] it was 64 µg/mL (≈ 69.7 µM); with Pseudomonas aeruginosa [6], 64 µg/mL (≈ 69.7 µM). This compound also gave an IC50 in test [2] of 8.5 nM.
As for `CC(C)C[C@H](NC(=O)[C@@H](NC(=O)N[C@H](C(=O)O)C(C)C)[C@@H]1CCNC(=N)N1)C(=O)NCCCN[C@H](C(=O)O)[C@H](O[C@@H]1O[C@H](CN)[C@@H](O)[C@H]1O)[C@H]1O[C@@H](n2ccc(=O)[nH]c2=O)[C@H](O)[C@@H]1O` [MURAMYCIN D2], the MIC is greater than 64 µg/mL in the test with Pseudomonas aeruginosa [1]; 64 µg/mL (≈ 69.9 µM) with Pseudomonas aeruginosa [3]; 64 µg/mL (≈ 69.9 µM) with Pseudomonas aeruginosa [4]; 32 µg/mL (≈ 34.9 µM) in the test on Pseudomonas aeruginosa [5]; greater than 64 µg/mL in the test on Pseudomonas aeruginosa [6]. The IC50 in test [2] was determined as 2.8 nM.
In the case of `CC(C)CCCC(=O)N[C@@H](CCCNC(=N)N)C(=O)NCCCN[C@H](C(=O)O)[C@H](O[C@@H]1O[C@H](CN)[C@@H](O)[C@H]1O)[C@H]1O[C@@H](n2ccc(=O)[nH]c2=O)[C@H](O)[C@@H]1O`, the MIC in the test with Pseudomonas aeruginosa [1], with Pseudomonas aeruginosa [3], with Pseudomonas aeruginosa [4], in the test with Pseudomonas aeruginosa [5] and in the test with Pseudomonas aeruginosa [6] was greater than 64 µg/mL in each case. Moreover, the midpoint of inhibition in test [2], the IC50, lay at 225 nM.
On to `CCCCCCCCCCCCCCC[C@H](NC(=O)[C@@H](NC(=O)N[C@H](C(=O)O)C(C)C)[C@@H]1CCNC(=N)N1)C(=O)NCCCN[C@H](C(=O)O)[C@H](O[C@@H]1O[C@H](CN)[C@@H](O)[C@H]1O)[C@H]1O[C@@H](n2ccc(=O)[nH]c2=O)[C@H](O)[C@@H]1O`, for which the MIC in the test with Pseudomonas aeruginosa [1], with Pseudomonas aeruginosa [3], in the test with Pseudomonas aeruginosa [4], with Pseudomonas aeruginosa [5] and in the test with Pseudomonas aeruginosa [6] was greater than 64 µg/mL in each case. Moreover, the IC50 in test [2] was determined as 1.1 nM.
On to `CCCCCCCCCCCCCCC[C@H](NC(=O)[C@@H](N)CCCN)C(=O)NCCCN[C@H](C(=O)O)[C@H](O[C@@H]1O[C@H](CN)[C@@H](O)[C@H]1O)[C@H]1O[C@@H](n2ccc(=O)[nH]c2=O)[C@H](O)[C@@H]1O`, for which the MIC in the test with Pseudomonas aeruginosa [1] was determined as 64 µg/mL (≈ 72.1 µM); with Pseudomonas aeruginosa [3] it was 32 µg/mL (≈ 36.1 µM); with Pseudomonas aeruginosa [4], 32 µg/mL (≈ 36.1 µM); in the test on Pseudomonas aeruginosa [5] it was 32 µg/mL (≈ 36.1 µM); with Pseudomonas aeruginosa [6], 64 µg/mL (≈ 72.1 µM). Further, the IC50 in test [2] came out at 3.8 nM.
With `CCCCCCCCCCCCCCC[C@H](NC(=O)c1ccc2ccccc2n1)C(=O)NCCCN[C@H](C(=O)O)[C@H](O[C@@H]1O[C@H](CN)[C@@H](O)[C@H]1O)[C@H]1O[C@@H](n2ccc(=O)[nH]c2=O)[C@H](O)[C@@H]1O`, the minimal inhibitory concentration (MIC) with Pseudomonas aeruginosa [1], in the test with Pseudomonas aeruginosa [3], in the test with Pseudomonas aeruginosa [4], in the test with Pseudomonas aeruginosa [5] and with Pseudomonas aeruginosa [6] was greater than 64 µg/mL each time. The same compound came in with an IC50 in test [2] of 105 nM.
Turning to `CCCCCCCCCCCCCCC[C@H](NC(=O)c1ccncc1)C(=O)NCCCN[C@H](C(=O)O)[C@H](O[C@@H]1O[C@H](CN)[C@@H](O)[C@H]1O)[C@H]1O[C@@H](n2ccc(=O)[nH]c2=O)[C@H](O)[C@@H]1O`, the MIC is greater than 64 µg/mL in the test on Pseudomonas aeruginosa [1]; greater than 64 µg/mL in the test with Pseudomonas aeruginosa [3]; 64 µg/mL (≈ 72.9 µM) in the test on Pseudomonas aeruginosa [4]; greater than 64 µg/mL with Pseudomonas aeruginosa [5]; greater than 64 µg/mL with Pseudomonas aeruginosa [6]. The compound further returned an IC50 in test [2] of 8.1 nM.
